# According to ChEMBL document CHEMBL4819032, “Structure-based design of highly selective 2,4,5-trisubstituted pyrimidine CDK9 inhibitors as anti-cancer agents” (Eur J Med Chem, 2021):
# Calls of active or inactive are those of the source. The calls are words filed in the database; no cut-off is given here.
# Key:
# [1] = biological target: Vascular endothelial growth factor receptor 2 (Homo sapiens) (UniProt P35968); experiment: Inhibition of recombinant human KDR 790 to end residues ) using myelin basic protein as substrate incubated for 40 mins by scintillation counting method
# Summary of the method: (§1)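 The 60-kinase diversity panel was run as a radiometric assay with ATP at each kinase's Km(app). Compound was tested at one fixed concentration across all kinases.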
# CDK2/Cyclin A2 = CDK2/Cyclin A2 (Homo sapiens, UniProt P24941); experiment: Inhibition of recombinant human full length CDK2/Cyclin A using histone H1 as substrate incubated for 40 mins in presence of [gamma-33P]-ATP by scintillation counting method; assay type: protein-complex assay
# [2] = biological target: Cyclin-dependent kinase 7/ cyclin H (Homo sapiens, UniProt P50613); experiment: Inhibition of recombinant human full length CDK7/Cyclin H using peptide as substrate incubated for 40 mins in presence of [gamma-33P]-ATP by scintillation counting method; assay type: protein-complex assay
# Summary of the method: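 Radiometric kinase assay with ATP at each kinase's Km(app). IC50 values come from 10-point dose-response curves, and apparent Ki is calculated from IC50 and the kinase's Km(ATP).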
# [3] = biological target: T1, Serine/threonine-protein kinase Nek2 (Homo sapiens) (UniProt P51955); experiment: Inhibition of recombinant human full length NEK2 using myelin basic protein as substrate incubated for 40 mins by scintillation counting method; summary of the method: as §1
# T1 sequence (whole entry): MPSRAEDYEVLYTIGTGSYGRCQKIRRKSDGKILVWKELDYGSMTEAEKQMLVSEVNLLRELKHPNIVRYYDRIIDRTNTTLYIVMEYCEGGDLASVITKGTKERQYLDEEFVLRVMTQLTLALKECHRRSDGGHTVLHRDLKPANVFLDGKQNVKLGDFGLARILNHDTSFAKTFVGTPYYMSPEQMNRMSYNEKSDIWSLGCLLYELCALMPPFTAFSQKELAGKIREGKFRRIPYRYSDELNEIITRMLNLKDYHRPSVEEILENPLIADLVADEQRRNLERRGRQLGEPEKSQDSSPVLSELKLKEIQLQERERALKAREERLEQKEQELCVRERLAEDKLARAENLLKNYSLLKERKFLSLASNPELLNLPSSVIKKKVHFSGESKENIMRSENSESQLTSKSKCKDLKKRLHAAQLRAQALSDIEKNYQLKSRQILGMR
# [4] = biological target: Tyrosine-protein kinase Fyn (Homo sapiens) (UniProt P06241); experiment: Inhibition of recombinant human full length FYN using KVEKIGEGTYGVVYK as substrate incubated for 40 mins by scintillation counting method; summary of the method: as §1
# A549 = experiment: Growth inhibition of human A549 cells after 48 hrs by MTT assay; assay type: functional
# A2780 [5] = experiment: Growth inhibition of human A2780 cells after 48 hrs by MTT assay; assay type: functional
# HeLa = experiment: Growth inhibition of human HeLa cells after 48 hrs by MTT assay; assay type: functional
# A2780 [6] = experiment: Induction of apoptosis in human A2780 cells assessed as necrotic cells at 1 uM after 24 hrs by Annexin V-FITC/PI staining based flow cytometric analysis (reference value: 3.6%); assay type: functional
# Summary of the method: (§2)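 A2780 cells cultured 24 h in medium alone or with varying inhibitor concentrations, then stained with FITC-annexin V/PI per kit protocol and analysed by flow cytometry. Run in triplicate and repeated at least twice; significance by one-way ANOVA, p < 0.01.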
# A2780 [7] = experiment: Induction of apoptosis in human A2780 cells assessed as early apoptotic cells at 2 uM after 24 hrs by Annexin V-FITC/PI staining based flow cytometric analysis (reference value: 1.6%); assay type: functional; summary of the method: as §2
# A2780 [8] = experiment: Induction of apoptosis in human A2780 cells assessed as viable cells at 5 uM after 24 hrs by Annexin V-FITC/PI staining based flow cytometric analysis (reference value: 92%); assay type: functional; conditions: read-out: Activity; summary of the method: as §2
# A2780 [9] = experiment: Induction of apoptosis in human A2780 cells assessed as late apoptotic cells at 5 uM after 24 hrs by Annexin V-FITC/PI staining based flow cytometric analysis (reference value: 2.8%); assay type: functional; summary of the method: as §2
# A2780 [10] = experiment: Induction of apoptosis in human A2780 cells assessed as necrotic cells at 5 uM after 24 hrs by Annexin V-FITC/PI staining based flow cytometric analysis (reference value: 3.6%); assay type: functional; summary of the method: as §2
# A2780 [11] = experiment: Induction of cell cycle arrest in human A2780 cells assessed as accumulation at G1/G0 phase at 0.5 uM after 24 hrs by propidium iodide staining based flow cytometric analysis (reference value: 56.7%); assay type: functional
# Summary of the method: (§3)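 4 × 10⁵ A2780 cells cultured 24 h in medium alone or with varying inhibitor concentrations, harvested into hypotonic fluorochrome solution (0.1% sodium citrate, 0.1% Triton X-100, propidium iodide, 100 ug/ml RNase A), and DNA content analysed by flow cytometry. Representative of three independent experiments.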
# A2780 [12] = experiment: Induction of cell cycle arrest in human A2780 cells assessed as accumulation at S phase at 0.5 uM after 24 hrs by propidium iodide staining based flow cytometric analysis (reference value: 20%); assay type: functional; summary of the method: as §3
# A2780 [13] = experiment: Induction of cell cycle arrest in human A2780 cells assessed as accumulation at G2/M phase at 0.5 uM after 24 hrs by propidium iodide staining based flow cytometric analysis (reference value: 21.6%); assay type: functional; summary of the method: as §3
# A2780 [14] = experiment: Induction of cell cycle arrest in human A2780 cells assessed as accumulation at G1/G0 phase at 2 uM after 24 hrs by propidium iodide staining based flow cytometric analysis (reference value: 56.7%); assay type: functional; summary of the method: as §3
# A2780 [15] = experiment: Induction of cell cycle arrest in human A2780 cells assessed as accumulation at S phase at 2 uM after 24 hrs by propidium iodide staining based flow cytometric analysis (reference value: 20%); assay type: functional; summary of the method: as §3
# A2780 [16] = experiment: Induction of cell cycle arrest in human A2780 cells assessed as accumulation at pre-G1 phase at 5 uM after 24 hrs by propidium iodide staining based flow cytometric analysis (reference value: 1.2%); assay type: functional
# [17] = biological target: Cyclin-dependent kinase 9 (Homo sapiens) (UniProt P50750); experiment: Inhibition of CDK9 in human A2780 cells assessed as reduction in RNAP2 phosphorylation at ser5 residues after 24 hrs by Western blot analysis; assay type: cell-based; conditions: dose 0.5-5 µM
# A2780 [18] = experiment: Induction of apoptosis in human A2780 cells assessed as reduction in Mcl-1 protein expression at 5 uM after 6 to 12 hrs by Western blot analysis; assay type: functional, cell-based; conditions: time 6-12 hrs
# Summary of the method: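 A2780 cells treated for 6 or 12 h, then lysates analysed by Western blotting.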
# A2780 [19] = experiment: Induction of apoptosis in human A2780 cells assessed as increase in cleaved PARP protein expression at 0.5 to 5 uM after 24 hrs by Western blot analysis; assay type: functional, cell-based; conditions: dose 0.5-5 µM
# Summary of the method: (§4)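 A2780 cells treated for 24 h over a concentration series, then lysates analysed by Western blotting.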
# A2780 [20] = experiment: Induction of apoptosis in human A2780 cells assessed as increase in p53 protein expression at 0.5 to 5 uM after 24 hrs by Western blot analysis; assay type: functional, cell-based; conditions: dose 0.5-5 µM; summary of the method: as §4
# HCT-116 [21] = experiment: Induction of apoptosis in human HCT-116 cells assessed as reduction in Mcl-1 protein expression after 24 hrs by Western blot analysis; assay type: functional, cell-based; conditions: dose 0.5-5 µM
# HCT-116 [22] = experiment: Induction of apoptosis in human HCT-116 cells assessed as reduction in XIAP protein expression after 24 hrs by Western blot analysis; assay type: functional, cell-based; conditions: dose 0.5-5 µM
# HCT-116 [23] = experiment: Induction of apoptosis in human HCT-116 cells assessed as increase in p21 protein expression at 0.5 to 5 uM after 24 hrs by Western blot analysis; assay type: functional, cell-based; conditions: dose 0.5-5 µM
# Sequence of Tyrosine-protein kinase Fyn (Homo sapiens) (P06241 2-537 limits assumed): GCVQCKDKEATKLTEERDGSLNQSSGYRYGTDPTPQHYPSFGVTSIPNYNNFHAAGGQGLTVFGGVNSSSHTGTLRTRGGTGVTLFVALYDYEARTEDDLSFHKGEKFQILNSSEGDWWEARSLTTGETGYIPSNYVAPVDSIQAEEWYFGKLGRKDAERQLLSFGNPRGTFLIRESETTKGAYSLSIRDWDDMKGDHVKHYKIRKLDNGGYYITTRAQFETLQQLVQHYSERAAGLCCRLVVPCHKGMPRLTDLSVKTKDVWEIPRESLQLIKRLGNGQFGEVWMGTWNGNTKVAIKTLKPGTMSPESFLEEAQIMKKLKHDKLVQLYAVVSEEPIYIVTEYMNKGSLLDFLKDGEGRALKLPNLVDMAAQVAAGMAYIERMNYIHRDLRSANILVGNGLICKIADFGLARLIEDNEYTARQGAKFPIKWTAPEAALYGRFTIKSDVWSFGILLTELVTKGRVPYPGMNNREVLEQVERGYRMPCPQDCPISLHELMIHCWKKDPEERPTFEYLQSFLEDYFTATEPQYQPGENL
# Sequence of Cyclin-dependent kinase 9 (Homo sapiens) (P50750 whole entry): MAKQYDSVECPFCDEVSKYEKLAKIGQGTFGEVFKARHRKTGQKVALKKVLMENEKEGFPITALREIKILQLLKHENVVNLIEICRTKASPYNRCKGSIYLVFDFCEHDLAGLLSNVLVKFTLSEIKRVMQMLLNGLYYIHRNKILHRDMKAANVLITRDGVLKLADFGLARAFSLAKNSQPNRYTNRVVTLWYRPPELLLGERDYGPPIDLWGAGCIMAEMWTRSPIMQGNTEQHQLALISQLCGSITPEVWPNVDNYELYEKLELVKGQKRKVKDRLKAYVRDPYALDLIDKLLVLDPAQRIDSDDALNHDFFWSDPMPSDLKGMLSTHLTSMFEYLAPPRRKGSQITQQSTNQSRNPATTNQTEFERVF
# Sequence of Vascular endothelial growth factor receptor 2 (Homo sapiens) (P35968 whole entry): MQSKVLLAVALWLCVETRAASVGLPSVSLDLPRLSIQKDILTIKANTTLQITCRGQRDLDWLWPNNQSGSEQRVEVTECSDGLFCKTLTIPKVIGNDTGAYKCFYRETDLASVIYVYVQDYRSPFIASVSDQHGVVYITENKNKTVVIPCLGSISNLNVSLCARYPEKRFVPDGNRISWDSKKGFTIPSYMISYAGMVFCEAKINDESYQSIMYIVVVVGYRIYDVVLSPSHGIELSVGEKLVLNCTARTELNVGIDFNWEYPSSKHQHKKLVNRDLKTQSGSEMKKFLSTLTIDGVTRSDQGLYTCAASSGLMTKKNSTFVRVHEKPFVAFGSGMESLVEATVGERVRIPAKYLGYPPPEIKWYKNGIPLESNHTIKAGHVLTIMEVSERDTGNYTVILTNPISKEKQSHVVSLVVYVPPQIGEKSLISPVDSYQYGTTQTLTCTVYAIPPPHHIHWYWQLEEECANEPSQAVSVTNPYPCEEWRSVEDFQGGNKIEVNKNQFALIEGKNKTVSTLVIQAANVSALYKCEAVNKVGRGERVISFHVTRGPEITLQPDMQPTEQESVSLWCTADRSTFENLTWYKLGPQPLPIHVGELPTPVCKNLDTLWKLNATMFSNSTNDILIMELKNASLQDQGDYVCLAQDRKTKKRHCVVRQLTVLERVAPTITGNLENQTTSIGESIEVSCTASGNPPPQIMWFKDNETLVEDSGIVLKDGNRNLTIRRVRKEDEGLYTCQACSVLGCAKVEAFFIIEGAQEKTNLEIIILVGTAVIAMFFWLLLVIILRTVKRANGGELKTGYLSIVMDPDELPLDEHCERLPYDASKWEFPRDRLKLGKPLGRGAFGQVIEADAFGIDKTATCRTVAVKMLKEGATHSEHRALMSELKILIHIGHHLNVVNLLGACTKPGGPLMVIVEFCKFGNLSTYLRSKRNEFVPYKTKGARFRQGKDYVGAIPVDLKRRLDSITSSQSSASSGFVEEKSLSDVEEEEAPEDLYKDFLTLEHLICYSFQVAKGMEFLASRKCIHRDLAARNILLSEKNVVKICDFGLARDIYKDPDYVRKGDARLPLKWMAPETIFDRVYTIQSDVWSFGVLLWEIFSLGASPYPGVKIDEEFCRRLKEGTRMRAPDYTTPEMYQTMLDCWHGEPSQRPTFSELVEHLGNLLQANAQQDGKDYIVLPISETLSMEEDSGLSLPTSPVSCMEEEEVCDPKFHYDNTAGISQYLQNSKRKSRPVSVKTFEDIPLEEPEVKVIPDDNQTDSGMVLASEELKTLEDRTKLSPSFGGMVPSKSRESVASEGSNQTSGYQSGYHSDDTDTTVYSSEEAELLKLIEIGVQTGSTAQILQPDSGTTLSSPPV
# Sequence of Cyclin-dependent kinase 7/ cyclin H (P51946 whole entry): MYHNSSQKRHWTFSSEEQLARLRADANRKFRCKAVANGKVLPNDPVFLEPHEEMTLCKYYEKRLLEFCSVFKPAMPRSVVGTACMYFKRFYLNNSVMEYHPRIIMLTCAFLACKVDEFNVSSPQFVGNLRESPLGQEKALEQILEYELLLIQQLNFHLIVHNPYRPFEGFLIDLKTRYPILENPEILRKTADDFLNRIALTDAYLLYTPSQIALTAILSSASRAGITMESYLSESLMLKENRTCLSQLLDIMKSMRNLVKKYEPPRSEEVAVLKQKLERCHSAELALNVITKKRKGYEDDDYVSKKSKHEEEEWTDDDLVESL
# Sequence of Cyclin-dependent kinase 7/ cyclin H (P50613 whole entry): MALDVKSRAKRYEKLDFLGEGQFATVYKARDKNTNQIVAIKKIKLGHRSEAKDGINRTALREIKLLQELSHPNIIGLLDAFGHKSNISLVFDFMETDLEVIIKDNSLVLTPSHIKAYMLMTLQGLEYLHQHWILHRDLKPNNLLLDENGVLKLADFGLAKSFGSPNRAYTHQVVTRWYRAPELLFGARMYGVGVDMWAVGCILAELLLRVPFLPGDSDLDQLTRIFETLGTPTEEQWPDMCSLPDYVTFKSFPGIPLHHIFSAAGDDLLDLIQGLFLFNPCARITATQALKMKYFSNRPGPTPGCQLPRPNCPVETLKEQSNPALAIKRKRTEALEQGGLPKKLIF
smiles,measurement,setting,value
CNc1nc(C)c(-c2nc(Nc3cccc(N4CCN5CCC4CC5)c3)ncc2C)s1,inhibition,[1],Active
same,Ki,CDK2/Cyclin A2,1250 nM
same,Ki,[2],546 nM
same,inhibition,[3],Active
same,inhibition,[4],Active
same,GI50,A549,1540 nM
same,GI50,A2780 [5],640 nM
same,GI50,HeLa,800 nM
same,Activity,A2780 [6],3%
same,Activity,A2780 [7],14.4%
same,viability at 5 µM,A2780 [8],22.6%
same,Activity,A2780 [9],47.2%
same,Activity,A2780 [10],5.6%
same,Activity,A2780 [11],59.8%
same,Activity,A2780 [12],15.3%
same,Activity,A2780 [13],22.2%
same,Activity,A2780 [14],24.3%
same,Activity,A2780 [15],8.3%
same,Activity,A2780 [16],34%
same,inhibition,[17],Dose-Dependent Effect
same,Activity,A2780 [18],Active
same,Activity,A2780 [19],Active
same,Activity,A2780 [20],Active
same,Activity,HCT-116 [21],Dose-Dependent Effect
same,Activity,HCT-116 [22],Dose-Dependent Effect
same,Activity,HCT-116 [23],Active
